The values that follow come from paper PMC4919474 (EBioMedicine, 2016).

The test concerns Drosophila S3 cells. In words: qHTS of OA-induced lipid droplet storage in S3 cells. It counts as cell-based. Particulars: Drosophila melanogaster. The gist of the method:
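Drosophila S3 cells in medium with 5% FCS receive library compounds at […] (46 μM to 3 nM, 1:5 steps). Droplets are induced with 400 μM oleic acid on fatty-acid-free BSA. After 18 h, cells are fixed and stained with BODIPY 493/503 (lipid) and CellTracker Red CMTPX (cell count), then read by 488 nm laser scanning. Lipid signal is normalised to cell number; dose-response curves are fitted.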
(In qHTS, concentration-response curves come from the screen itself.)

As for `CCC/C=C/C/C=C/C=C/C=N/NN=O` [TriacsinC], the response was half-maximal at 90 nM (EC50).
